Laboratory results from ChEMBL document CHEMBL1148697, “Synthesis and evaluation of new arylbenzo[b]thiophene and diarylthiophene derivatives as inhibitors of the NorA multidrug transporter of Staphylococcus aureus” (2007).
Values after ≈ are worked out from the molar mass of the structure shown.

Key:
Assay type in all cases: functional
KB [1] = test: Cytotoxicity against KB cells at 0.25 nM; conditions: Homo sapiens
MCF7R [2] = test: Cytotoxicity against MCF7R cells at 0.25 nM; conditions: Homo sapiens
MCF7 [3] = test: Cytotoxicity against MCF7 cells at 0.25 nM; conditions: Homo sapiens
Staphylococcus aureus [4] = test: Effect on ethidium bromide efflux in quinolone/macrolide-resistant Staphylococcus aureus NorA by measuring remaining initial ethidium concentration at 20 mg/L after 10 mins
Method in brief: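 S. aureus NorA 1199B grown in LB at 37 °C to A660 0.7–0.8, then loaded with EtBr (10 mg/L) plus CCCP (20 mg/L) for 10 min at 37 °C. Cells spun and resuspended in LB at 37 °C without EtBr, inhibitor added at resuspension. Fluorescence read continuously for 10 min and expressed as percentage of initial fluorescence. At least three experiments.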

Staphylococcus aureus [5] = test: Increase in ciprofloxacine uptake in quinolone/macrolide-resistant Staphylococcus aureus […] at 20 mg/L after 10 mins
Method in brief: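 Cells grown in LB to OD660 0.7–0.8, washed twice and concentrated 20-fold in 100 mM phosphate pH 7.2 with 1 mM MgSO4 and 0.4% glucose. Preincubated 5 min at 37 °C, then ciprofloxacin 10 mg/L added. Samples spun through silicone oil, pellets lysed in glycine–HCl pH 3.0 at 100 °C for 10 min. Fluorescence (ex 242/em 487 nm) read against a lysate standard curve, as ng per 10⁹ CFU.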

KB [6] = test: Cytotoxicity against KB cells at 10 uM; conditions: Homo sapiens
Method in brief: (§1)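 Cytotoxicity tested in KB, MCF7 and MCF7R cells with compounds at 10⁻⁵ M.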

Bacillus subtilis = test: Effect on ethium bromide efflux in Bacillus subtilis at 20 mg/L after 10 mins
Method in brief: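 B. subtilis ΔΔ (bmr::cat blt::erm) carried plasmid pBEV, which expresses NorA from a strong promoter. Cells were transferred into PBS pH 7.2 with 0.5% glucose at 37 °C. They were loaded with EtBr (10 mg/L) plus CCCP (20 mg/L) for 10 min at 37 °C, spun down and resuspended in LB without EtBr, adding the inhibitor at that point. Fluorescence was recorded continuously for 10 min and expressed as % of initial. Each experiment was done at least three times.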

MCF7R [7] = test: Cytotoxicity against MCF7R cells at 10 uM; conditions: Homo sapiens; method in brief: as §1
Staphylococcus aureus [8] = test: Increase in ciprofloxacine uptake in quinolone/macrolide-susceptible Staphylococcus aureus 1199 at 20 mg/L after 10 mins
Method in brief: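 Silicone-oil uptake assay. Cells were grown in LB to OD660 0.7–0.8, washed, and concentrated 20-fold in 100 mM phosphate pH 7.2 with 1 mM MgSO₄ and 0.4% glucose. After 5 min at 37 °C, ciprofloxacin was added at 10 mg/L. Timed samples were spun through silicone oil and the pellets lysed in 0.1 M glycine–HCl pH 3.0 at 100 °C for 10 min. Lysate fluorescence (ex 242/em 487 nm) was read against a standard curve and reported as ng per 10⁹ CFU.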

MCF7 [9] = test: Cytotoxicity against MCF7 cells at 10 uM; conditions: Homo sapiens; method in brief: as §1
Staphylococcus aureus [10] = test: Antibacterial activity against quinolone/macrolide-susceptible Staphylococcus aureus ATCC 25923
Method in brief: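 MIC by twofold serial dilution in Mueller–Hinton broth with 10⁶ CFU/mL inoculum. Read as the lowest concentration with no visible growth after 18 h at 37 °C. Run in triplicate.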

Staphylococcus aureus [11] = test: Antibacterial activity against quinolone/macrolide-susceptible Staphylococcus aureus ATCC 25923 assessed as growth
Method in brief: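 Single-concentration growth screen: compound added from DMSO solution to a final 100 mg/L in MH medium with 10⁶ CFU/mL bacteria. Incubated at 37 °C with growth read at 650 nm after 1, 2, 8 and 24 h. Ampicillin was the positive control and DMSO the negative control. Scored ++ for no growth, + for growth <10% of the negative control, – otherwise.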

CC(=O)O[C@@]12CO[C@@H]1C[C@H](O)[C@@]1(C)C(=O)[C@H](O)C3=C(C)[C@@H](OC(=O)[C@H](O)[C@@H](NC(=O)OC(C)(C)C)c4ccccc4)C[C@@](O)([C@@H](OC(=O)c4ccccc4)[C@H]21)C3(C)C [DOCETAXEL]
inhibition at 0.00025 µM (KB [1]): 87%
inhibition at 0.00025 µM (MCF7R [2]): 4%
inhibition at 0.00025 µM (MCF7 [3]): 31%

COC(=O)[C@H]1[C@H]2C[C@@H]3c4[nH]c5cc(OC)ccc5c4CCN3C[C@H]2C[C@@H](OC(=O)c2cc(OC)c(OC)c(OC)c2)[C@@H]1OC [RESERPINE]
Remaining ethidium fluorescence (% of initial) (Staphylococcus aureus [4]): 72%

O=Cc1c(-c2ccccc2)sc2ccccc12
Activity (Staphylococcus aureus [5]): 0.07 a.u.
inhibition at 10 µM (KB [6]): 42%
Activity (Bacillus subtilis): 5%
inhibition at 10 µM (MCF7R [7]): 37%
Remaining ethidium fluorescence (% of initial) (Staphylococcus aureus [4]): 72%
Activity (Staphylococcus aureus [8]): 0.08 a.u.
inhibition at 10 µM (MCF7 [9]): 51%

COc1cc(-c2cccnc2)sc1-c1cccnc1
MIC (Staphylococcus aureus [10]): 100 µg/mL (≈ 373 µM)

O=Cc1c(-c2ccc(Cl)cc2)sc2ccccc12
inhibition at 10 µM (KB [6]): 67%
inhibition at 10 µM (MCF7R [7]): 35%
inhibition at 10 µM (MCF7 [9]): 69%

COC(=O)C(Cc1c(-c2ccc(C#N)cc2)sc2ccccc12)NC(=O)c1ccccc1 (racemic)
inhibition at 10 µM (KB [6]): 35%
inhibition at 10 µM (MCF7R [7]): 32%
Activity (Staphylococcus aureus [11]): <10%
inhibition at 10 µM (MCF7 [9]): 12%

O=Cc1c(-c2ccccc2)oc2ccccc12
inhibition at 10 µM (KB [6]): 67%
inhibition at 10 µM (MCF7R [7]): 37%
Remaining ethidium fluorescence (% of initial) (Staphylococcus aureus [4]): 72%
inhibition at 10 µM (MCF7 [9]): 47%

COc1c(-c2cccnc2)sc2ccccc12
MIC (Staphylococcus aureus [10]): 100 µg/mL (≈ 414 µM)

N#Cc1ccccc1-c1sc2ccccc2c1OCC(F)(F)F
inhibition at 10 µM (KB [6]): 56%
inhibition at 10 µM (MCF7R [7]): 39%
inhibition at 10 µM (MCF7 [9]): 49%

FC(F)(F)COc1c(-c2cccnc2)sc2ccccc12
MIC (Staphylococcus aureus [10]): 100 µg/mL (≈ 323 µM)

N#Cc1c(-c2cccc(Cl)c2)sc2ccccc12
inhibition at 10 µM (KB [6]): 23%
inhibition at 10 µM (MCF7R [7]): 20%
inhibition at 10 µM (MCF7 [9]): 36%

O=Cc1ccsc1-c1ccccc1
inhibition at 10 µM (KB [6]): 33%
inhibition at 10 µM (MCF7R [7]): 0%
inhibition at 10 µM (MCF7 [9]): 16%

COc1cc(-c2cccc(C(F)(F)F)c2)sc1-c1cccnc1
inhibition at 10 µM (KB [6]): 7%
inhibition at 10 µM (MCF7R [7]): 0%
inhibition at 10 µM (MCF7 [9]): 0%

COc1ccc(-c2sc3ccccc3c2C=O)cc1
inhibition at 10 µM (KB [6]): 89%
inhibition at 10 µM (MCF7R [7]): 80%
inhibition at 10 µM (MCF7 [9]): 62%

COC(=O)/C(=C/c1c(-c2ccc(C#N)cc2)sc2ccccc12)NC(=O)c1ccccc1
inhibition at 10 µM (KB [6]): 24%
inhibition at 10 µM (MCF7 [9]): 0%

N#Cc1ccccc1-c1sc2ccccc2c1C=O
inhibition at 10 µM (KB [6]): 51%
inhibition at 10 µM (MCF7R [7]): 33%
inhibition at 10 µM (MCF7 [9]): 38%

N#Cc1ccccc1-c1c(OCC(F)(F)F)sc2ccccc12
inhibition at 10 µM (KB [6]): 100%
inhibition at 10 µM (MCF7R [7]): 97%
inhibition at 10 µM (MCF7 [9]): 92%

N#Cc1sc2ccccc2c1-c1cccnc1
inhibition at 10 µM (KB [6]): 37%
inhibition at 10 µM (MCF7R [7]): 22%
inhibition at 10 µM (MCF7 [9]): 18%

O=Cc1c(-c2ccc(C(F)(F)F)cc2)sc2ccccc12
inhibition at 10 µM (KB [6]): 88%
inhibition at 10 µM (MCF7R [7]): 59%
inhibition at 10 µM (MCF7 [9]): 73%

COc1ccsc1-c1ccccc1C#N
inhibition at 10 µM (KB [6]): 11%
inhibition at 10 µM (MCF7R [7]): 4%
inhibition at 10 µM (MCF7 [9]): 17%

O=Cc1c(-c2cccnc2)sc2ccccc12
inhibition at 10 µM (KB [6]): 18%
inhibition at 10 µM (MCF7R [7]): 0%
Remaining ethidium fluorescence (% of initial) (Staphylococcus aureus [4]): 72%
inhibition at 10 µM (MCF7 [9]): 3%

N#Cc1c(-c2ccc(Cl)cc2)sc2ccccc12
inhibition at 10 µM (KB [6]): 29%
inhibition at 10 µM (MCF7R [7]): 18%
inhibition at 10 µM (MCF7 [9]): 27%
